Published values of several laboratories.
Protocols differ between the studies behind these lines.
Target: Myosin light chain kinase (MYLK3, Homo sapiens, UniProt Q32MK0)
Residues used in one study (Q32MK0 1-819): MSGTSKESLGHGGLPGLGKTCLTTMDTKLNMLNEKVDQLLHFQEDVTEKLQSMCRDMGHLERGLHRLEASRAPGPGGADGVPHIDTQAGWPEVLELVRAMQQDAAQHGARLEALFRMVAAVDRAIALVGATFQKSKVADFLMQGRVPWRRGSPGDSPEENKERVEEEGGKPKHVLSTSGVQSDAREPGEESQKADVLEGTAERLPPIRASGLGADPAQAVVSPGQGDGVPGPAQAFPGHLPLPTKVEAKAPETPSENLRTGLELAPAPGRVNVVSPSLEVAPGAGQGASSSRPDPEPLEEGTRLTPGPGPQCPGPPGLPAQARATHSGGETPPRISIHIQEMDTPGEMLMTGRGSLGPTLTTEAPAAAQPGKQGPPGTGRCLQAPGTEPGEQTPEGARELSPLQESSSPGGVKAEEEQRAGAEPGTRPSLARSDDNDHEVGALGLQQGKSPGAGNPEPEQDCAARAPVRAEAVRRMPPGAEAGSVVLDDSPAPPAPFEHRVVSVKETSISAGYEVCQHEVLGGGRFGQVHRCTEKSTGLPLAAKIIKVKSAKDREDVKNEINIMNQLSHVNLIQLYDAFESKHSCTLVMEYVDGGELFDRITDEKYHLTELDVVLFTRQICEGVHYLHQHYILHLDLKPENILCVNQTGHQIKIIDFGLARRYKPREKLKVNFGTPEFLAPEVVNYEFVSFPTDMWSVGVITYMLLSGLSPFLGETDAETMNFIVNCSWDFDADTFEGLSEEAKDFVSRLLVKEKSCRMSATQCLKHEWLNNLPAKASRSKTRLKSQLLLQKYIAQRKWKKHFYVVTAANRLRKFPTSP

CS(=O)(=O)N1CCCC(NC(=O)[C@H](CCC2CCCCC2)NC(=O)c2ccc(CNC(=O)c3cnc4ccccn34)cc2)C1 (stereo partly drawn)  remaining binding (cell-free assay, competition with immobilised ligand; 0.1 µM): 88%
O=C(c1ccc(Nc2ncc(Cl)c(-c3cc4ccccc4s3)n2)cc1)N1CCC(N2CCCC2)CC1  remaining binding (binding, competition with immobilised ligand; 1 µM): 2%
CNC(=O)[C@@H]1CC[C@@H](n2c(-c3ccc4cnccc4c3)nc3ccc(C(=O)NCc4cccc(C(N)=O)c4)cc32)C1  remaining binding (binding, competition with immobilised ligand; 1 µM): 100%
O=C(Nc1c[nH]nc1C(=O)NC1CCNCC1)c1cc(F)cc(F)c1  remaining binding (binding, competition with immobilised ligand; 1 µM): 90%
COc1cnc(Nc2cccc(S(N)(=O)=O)c2)nc1N1CCN(c2ccccc2)C(=O)C1  remaining binding (binding, competition with immobilised ligand; 1 µM): 97%
C=CC(=O)N1CCC(C(=O)NCC(=O)N2CCN(c3nc(-c4cnc(N)nc4C(F)F)nc(N4CCOCC4)n3)CC2)CC1  remaining binding (binding, competition with immobilised ligand; 1 µM): 92%
O=C(c1ccc(Nc2nccc(-c3cc4ccccc4s3)n2)cc1)N1CCC(N2CCCC2)CC1  remaining binding (binding, competition with immobilised ligand; 1 µM): 2.5%
N#CC1(c2ccccn2)CCN(Cc2cc(C(=O)N3CCCC3)c(=O)n3ccccc23)CC1  remaining binding (cell-free assay, competition with immobilised ligand; 1 µM): 76%
COc1ncc2cc3ccccc3nc2c1C#N  remaining binding (cell-free assay, competition with immobilised ligand; 5 µM): 96%
N[C@H]1CCN(c2nccc(-c3cnn4ncccc34)n2)C1  remaining binding (binding; 1 µM): 88%
Nc1c(C(=O)NCc2ccc(C(=O)NCCCC3CCCCC3)cc2)cnn1-c1ccccc1  remaining binding (cell-free assay, competition with immobilised ligand; 0.1 µM): 100%
COc1ccnn2ncc(-c3ccnc(N(C)C)n3)c12  remaining binding (binding; 1 µM): 71%
O=C(NCCCN1CCOCC1)c1ccc(Nc2nccc(-c3cc4ccccc4s3)n2)cc1  remaining binding (binding, competition with immobilised ligand; 1 µM): 3.6%
C[C@@H]1CCN(c2nccc(-c3cnn4ncccc34)n2)C1  remaining binding (binding; 1 µM): 91%
CCN1CCN(Cc2ccc(C(=O)Nc3ccc(C)c(Oc4ccc5c(c4)CC(=O)N5)c3)cc2C(F)(F)F)CC1  remaining binding (binding, competition with immobilised ligand; 1 µM): 100%
CN(C)c1nccc(-c2cnn3ncccc23)n1  remaining binding (binding; 1 µM): 100%
C[C@@H]1CN(c2cc(-c3nn(C)c4ccc(OC5(C)CC5)cc34)ncn2)C[C@H](C)O1  remaining binding (cell-free assay, competition with immobilised ligand; 1 µM): 97%
CN(CCCC(F)(F)F)c1nccc(-c2cnn3ncccc23)n1  remaining binding (binding; 1 µM): 100%
C[C@H](c1ccc(F)cc1)N(Cc1cccc(C(=O)O)c1)C(=O)c1cnc2ccccc2c1  remaining binding (cell-free assay, competition with immobilised ligand; 1 µM): 100%
c1cnn2ncc(-c3ccnc(N4CCC45COC5)n3)c2c1  remaining binding (binding; 1 µM): 100%
CC(=O)N1CCC(c2ccc(C(=O)NC3=NCCN3)cc2C(F)(F)F)CC1  remaining binding (cell-free assay, competition with immobilised ligand; 1 µM): 100%
